Data on 83 variants can be found in the RNAGym collection of RNA variant scans (doi:10.1038/s41586-018-0170-7).

To fix the notation:
B1: tRNA (parent)
chain: GUUCCGUUGGCGUAAUGGUAACGCGUCUCCCUCCUAAGGAGAAGACUGCGGGUUCGAGUCCCGUACGGAACG

The variants in this data set derive from B1. Kind of data set: yeast fitness, log relative to wild type (ln ratio); higher = fitter; tRNA-Arg(CCU), competitive growth, 37 C, 1 M NaCl. The procedure, abridged:
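Two independent transformations put a combinatorial tRNA-Arg(CCU) variant library on a HIS3 centromeric plasmid into BY4742 lacking the chromosomal gene. Pools were grown in SC-HIS at 30 °C for 4 generations, then in SC-HIS 1M NaCl at 37 °C for ~6.5 generations (~26.5 h), with three outputs taken per input. Fitness compares a genotype's generations with the wild type's as a natural log ratio. Those generations are OD-scaled log2 output/input frequencies, inverse-variance weighted across replicates, from 125 bp paired-end Illumina counts.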
For the variant U2G G6A A43C, the “yeast fitness (ln)” value was -0.0921.
With U2G C66U C71U the figure was -0.181.
With U2G C66A A69G A70U the figure was -0.131; with U2G C66A A69G A70G, -0.148.
Turning to U2G G6A C27U A43C C66A A69G A70G, the “yeast fitness (ln)” value is -0.368.
With U2G G6A C27U A43C C66A A69G A70U the figure was -0.301.
With U2G C66A A70U C71U the figure was -0.0556.
With U2G G6A C27U A43C C66U A70G the figure was -0.223; with U2G G6A C27U A43C C66U A70U, -0.0534.
Regarding U2G G6A A43C C46U C71U, the “yeast fitness (ln)” value is -0.151.
With U2G G6A C27U A43C A70G C71U the figure was -0.221; with U2G C66A C71U, -0.108; with U2G G6A C27U C46U C66U A70U C71U, -0.158.
With U2G C66U A69G A70G C71U the figure was -0.204; with U2G G6A C27U C46U A70G C71U, -0.207.
With U2G G6U A43C C46U A69G A70U the figure was -0.194; with U2G G6U A43C C46U A69G A70G, -0.183.
Consider U2G G6A C66A A69G A70U C71U, for which the “yeast fitness (ln)” value was -0.31.
With U2G G6A C46U C71U the figure was -0.149; with U2G G6A C46U C66U A69G, -0.163; with U2G G6A C46U A69G C71U, -0.124.
With U2G G6A C46U C66A A70G C71U the figure was -0.148.
Regarding U2G G6A A43C C46U C66A A70G C71U, the “yeast fitness (ln)” value was -0.139.
With U2G G6A C27U A43C C46U C66A A69G A70U C71U the figure was -0.65.
With U2G G6A C46U C66A C71U the figure was -0.134.
With U2G G6A A43C A69G A70G C71U the figure was -0.233.
As for U2G G6A C27U A43C C46U C71U, the “yeast fitness (ln)” value was -0.134.
With U2G G6A C27U A43C C46U A69G C71U the figure was -0.22.
With U2G G6A C27U C46U C66A A70G C71U the figure was -0.221; with U2G G6A A43C A70U C71U, -0.169; with U2G G6A C27U C46U C66A A69G A70U, -0.134.
Turning to U2G G6A C27U C46U C66A A69G A70G, the “yeast fitness (ln)” value was -0.134.
With U2G G6A C27U C46U C66U A69G A70G C71U the figure was -0.216; with U2G G6A A43C C66U, -0.0762.
With U2G G6A C27U A43C C71U the figure was -0.197; with U2G G6A C27U A43C A69G A70U C71U, -0.502; with U2G G6A C27U A43C C66A C71U, -0.2.
With U2G G6A C27U A69G A70G C71U the figure was -0.245; with U2G C66U A70U, -0.00968.
U2G C66U A70G: the “yeast fitness (ln)” value is -0.0789.
With U2G G6A C27U C46U C66A A69G A70U C71U the figure was -0.385; with U2G G6U A43C C46U, -0.106; with U2G C46U C66A A69G A70G, -0.0404.
In the case of U2G C46U C66A A69G A70U, the “yeast fitness (ln)” value is -0.0347.
With U2G G6A C46U A70G C71U the figure was -0.144.
With U2G G6A C27U C66A A70U C71U the figure was -0.244.
U2G G6A C27U C46U A69G A70G C71U: the “yeast fitness (ln)” value is -0.194.
With U2G G6U A43C A69G A70G C71U the figure was -0.28.
With U2G G6A C27U A43C C46U A69G A70G C71U the figure was -0.297; with U2G G6A C66U A69G A70U C71U, -0.641.
U2G G6A A43C C66A A70U C71U: the “yeast fitness (ln)” value is -0.33.
With U2G G6A C46U A69G the figure was -0.183; with U2G C46U C66U A69G A70U C71U, -0.349.
On to U2G G6U A43C A69G A70U C71U, for which the “yeast fitness (ln)” value is -0.433.
With U2G G6A C27U A43C C46U A70G C71U the figure was -0.201.
With U2G G6A C66A A70G the figure was -0.0981; with U2G G6A C66A A70U, -0.178.
With U2G G6A A43C A70G C71U the figure was -0.18; with U2G G6A C46U C66A A69G A70G C71U, -0.193; with U2G G6A C27U A43C C46U C66A A70G C71U, -0.19.
Regarding U2G G6A C27U A43C A70U C71U, the “yeast fitness (ln)” value was -0.242.
With U2G G6A A70U C71U the figure was -0.107.
With U2G G6A A43C C46U A70U C71U the figure was -0.118; with U2G C66U A70U C71U, -0.543.
With U2G G6A C27U A43C C46U C66U A70G the figure was -0.143; with U2G G6A C27U A43C C46U C66U A70U, -0.0122; with U2G G6A A69G A70G, -0.139.
Consider U2G G6A A69G A70U, for which the “yeast fitness (ln)” value was -0.265.
With U2G G6A C27U C66U A70U C71U the figure was -0.364.
With U2G C46U C66U A70G C71U the figure was -0.115; with U2G G6A C27U A43C C66A, -0.237; with U2G G6A C27U A43C C66U, -0.113.
With U2G C66U A70G C71U the figure was -0.121; with U2G C46U A69G C71U, -0.0879.
U2G G6A C27U A69G C71U: the “yeast fitness (ln)” value was -0.268.
With U2G C46U A70G C71U, the “yeast fitness (ln)” value was -0.284.
With U2G C66A A69G A70U C71U the figure was -0.291.
With U2G G6A C27U C66A A69G A70U C71U the figure was -0.499; with U2G G6A C27U A43C C46U C66A A69G A70G C71U, -0.252; with U2G G6A C27U A43C C46U C66A A70G, -0.132.
With U2G G6A C27U A43C C46U C66A A70U the figure was -0.115; with U2G G6A A43C C46U A69G A70U C71U, -0.347; with U2G G6A, -0.00406.
